Experimental findings from ChEMBL document CHEMBL1944548, “Discovery of kinase spectrum selective macrocycle (16E)-14-methyl-20-oxa-5,7,14,26-tetraazatetracyclo[19.3.1.1(2,6).1(8,12)]heptacosa-1(25),2(26),3,5,8(27),9,11,16,21,23-decaene (SB1317/TG02), a potent inhibitor of cyclin dependent kinases (CDKs), Janus kinase 2 (JAK2), and fms-like tyrosine …” (J Med Chem, 2012) are described below.

Each structure is given as a SMILES string. Active and inactive are the calls of the source. The calls are words filed in the database; no cut-off is given here.

Data set [1] relates to HCT-116. The data set is described as follows: Antitumor activity against human HCT116 cells xenografted in BALB/c nude mouse assessed as tumor growth inhibition at 50 mg/kg, po qd administered thrice in a week for 15 days. The class given is functional, organism-based. Details: dose 50 mg/kg. The essentials:
(§1)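 Female BALB/c nude mice implanted sc with 5 × 10^6 HCT-116 cells; treatment began day 8 after inoculation when tumors were 75–144 mm3 (group mean 105 mm3), 9–10 mice/group. Oral gavage at 50 or 75 mg/kg, Mon/Wed/Fri, in 0.5% methylcellulose/0.1% Tween 80, to day 15. Volume (w2l)/2 measured twice weekly. %TGI from day-15 median volumes vs vehicle.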

A short description of data set [2]: Plasma protein binding in mouse at 1000 ng/ml after 4 hrs by equilibrium dialysis method. The class given is ADME, cell-free. The conditions noted are these: read-out: PPB (converted). The essentials:
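Equilibrium dialysis of plasma (mouse, dog, human) spiked to 1000 ng/mL against PBS, 4 h at 37 °C. Buffer side extracted in triplicate with MTBE, dried, reconstituted in methanol/water 60:40, measured by LC−MS/MS.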

In data set [3] the test system is HCT-116. Put plainly: Antitumor activity against human HCT116 cells xenografted in po dosed BALB/c nude mouse assessed as tumor growth inhibition. The format is functional, organism-based. The essentials: as §1
The target of the next data set is Cytochrome P450 2D6 (Homo sapiens, UniProt P10635). Put plainly: Inhibition of CYP2D6 in human liver microsomes using dextromethorphan as substrate after 30 mins by LC-MS/MS analysis. The format is ADME, Microsome. In a few lines:
(§2)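 Human liver microsomes with 1 mM NADPH at 37 °C. Test concentrations 0.05, 0.25, 0.5, 2.5, 5 and 25 μM; final DMSO 0.35%. CYP1A: 0.25 mg/mL microsomes, ethoxyresorufin 0.5 μM, 5 min. CYP2D6: 0.5 mg/mL microsomes, dextromethorphan 5 μM, 30 min. IC50 from the fall in metabolite formation versus vehicle control. Selective inhibitors served as positive controls.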

Data set [4] deals with Cyclin-dependent kinase 2 (Homo sapiens) (UniProt P24941). The data set is described as follows: Inhibition of CDK2 in human HCT116 cells assessed as Rb phosphorylation at 200 nM after 24 hrs by Western blot analysis. The class given is cell-based. Particulars: HCT-116. The essentials: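 HCT-116 cells (2 × 10^5 in McCoy's medium with 2 mM L-glutamine and 10% FBS) seeded 16−24 h before dosing. Each dish exposed to one compound concentration or DMSO for 24 h. Lysis in modified RIPA buffer; protein by Bradford. 30 μg lysate run on 10% SDS−PAGE, blotted to PVDF, probed for phospho-Rb and β-actin. ECL detection.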

A short description of data set [5]: Cmax in BALB/c mouse at 75 mg/kg, po by LC-MS/MS analysis. Details: dose 75 mg/kg, route oral. The format is ADME, organism-based. Particulars: in vivo. In a few lines: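 Male BALB/c mice (~10−12 weeks, 17−22 g) gavaged with 75 mg/kg as a suspension in 0.5% methylcellulose/0.1% Tween 80. Serial blood by cardiac puncture over 0−24 h into K3EDTA, plasma stored at −70 °C, LC−MS/MS; parameters by noncompartmental analysis.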

The next data set has as its target T1, Cytochrome P450 1A2 (Homo sapiens, UniProt P05177).
T1 sequence (P05177 whole entry): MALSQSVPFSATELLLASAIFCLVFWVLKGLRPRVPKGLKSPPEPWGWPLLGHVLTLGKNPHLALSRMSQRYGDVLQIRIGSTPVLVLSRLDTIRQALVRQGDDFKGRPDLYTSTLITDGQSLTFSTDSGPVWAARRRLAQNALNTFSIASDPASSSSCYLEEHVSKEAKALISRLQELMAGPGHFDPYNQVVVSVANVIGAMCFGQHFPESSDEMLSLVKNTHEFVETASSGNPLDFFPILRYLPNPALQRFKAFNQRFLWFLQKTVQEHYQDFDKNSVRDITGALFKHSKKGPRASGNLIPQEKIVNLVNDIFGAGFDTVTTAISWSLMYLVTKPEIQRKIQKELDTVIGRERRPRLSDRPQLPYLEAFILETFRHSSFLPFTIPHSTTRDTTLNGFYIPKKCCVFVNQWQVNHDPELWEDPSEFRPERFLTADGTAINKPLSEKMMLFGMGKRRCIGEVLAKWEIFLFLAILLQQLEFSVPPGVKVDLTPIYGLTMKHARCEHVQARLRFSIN
Put plainly: Inhibition of CYP1A2 in human liver microsomes using ethoxyresorufin as substrate after 5 mins by LC-MS/MS analysis. The format is ADME, Microsome. In a few lines: as §2

The nature of data set [6]: Half life in mouse liver microsomes at 5 uM by LC-MS/MS analysis. The class given is ADME, Microsome. In a few lines:
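5 μM with mouse, rat, dog or human liver microsomes (~0.87 mg/mL), 50 mM potassium phosphate pH 7.4, NADPH regeneration system, 37 °C.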

Data set [7] deals with T2, Receptor-type tyrosine-protein kinase FLT3 (Homo sapiens, UniProt P36888).
T2 sequence (P36888 whole entry): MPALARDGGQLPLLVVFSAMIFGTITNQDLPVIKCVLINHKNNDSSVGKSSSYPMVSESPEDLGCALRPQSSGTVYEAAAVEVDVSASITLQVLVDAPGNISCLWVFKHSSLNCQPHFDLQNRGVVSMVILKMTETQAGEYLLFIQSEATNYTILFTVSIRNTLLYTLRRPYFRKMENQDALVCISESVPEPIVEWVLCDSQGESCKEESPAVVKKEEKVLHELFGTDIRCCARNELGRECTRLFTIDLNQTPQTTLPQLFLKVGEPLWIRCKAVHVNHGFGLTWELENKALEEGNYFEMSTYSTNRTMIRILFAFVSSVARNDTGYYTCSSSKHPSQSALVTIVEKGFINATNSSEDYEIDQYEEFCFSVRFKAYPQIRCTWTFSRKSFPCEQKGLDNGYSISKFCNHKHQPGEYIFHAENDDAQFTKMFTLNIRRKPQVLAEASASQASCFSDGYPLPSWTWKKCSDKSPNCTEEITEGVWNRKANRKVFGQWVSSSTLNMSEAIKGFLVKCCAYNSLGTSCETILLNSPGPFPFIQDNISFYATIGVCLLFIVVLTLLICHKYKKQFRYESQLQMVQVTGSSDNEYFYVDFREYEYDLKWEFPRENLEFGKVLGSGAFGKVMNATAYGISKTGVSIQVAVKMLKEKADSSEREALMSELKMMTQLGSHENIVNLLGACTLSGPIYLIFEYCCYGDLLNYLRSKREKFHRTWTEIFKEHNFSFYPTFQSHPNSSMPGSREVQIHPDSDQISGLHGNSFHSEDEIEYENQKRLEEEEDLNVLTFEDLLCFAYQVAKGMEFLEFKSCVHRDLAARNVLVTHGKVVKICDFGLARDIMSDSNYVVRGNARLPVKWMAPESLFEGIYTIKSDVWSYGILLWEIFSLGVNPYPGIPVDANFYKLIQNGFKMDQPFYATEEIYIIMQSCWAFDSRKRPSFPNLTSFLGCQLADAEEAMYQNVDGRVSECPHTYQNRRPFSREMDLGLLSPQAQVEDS
The data set is described as follows: Inhibition of recombinant Flt3 using poly(Glu,Tyr) as substrate after 2 hrs by luminescence assay.

Data set [8] can be described thus: Oral bioavailability in Wistar rat at 10 mg/kg by LC-MS/MS analysis. Particulars: in vivo.
Data set [9] has as its system HCT-116. Put plainly: Antitumor activity against human HCT116 cells xenografted in BALB/c nude mouse assessed as tumor growth inhibition at 75 mg/kg, po qd administered thrice in a week for 15 days. Particulars: HCT-116, 360 h, read-out: GI. The class given is functional.

Sequence of Cytochrome P450 2D6 (P10635 whole entry): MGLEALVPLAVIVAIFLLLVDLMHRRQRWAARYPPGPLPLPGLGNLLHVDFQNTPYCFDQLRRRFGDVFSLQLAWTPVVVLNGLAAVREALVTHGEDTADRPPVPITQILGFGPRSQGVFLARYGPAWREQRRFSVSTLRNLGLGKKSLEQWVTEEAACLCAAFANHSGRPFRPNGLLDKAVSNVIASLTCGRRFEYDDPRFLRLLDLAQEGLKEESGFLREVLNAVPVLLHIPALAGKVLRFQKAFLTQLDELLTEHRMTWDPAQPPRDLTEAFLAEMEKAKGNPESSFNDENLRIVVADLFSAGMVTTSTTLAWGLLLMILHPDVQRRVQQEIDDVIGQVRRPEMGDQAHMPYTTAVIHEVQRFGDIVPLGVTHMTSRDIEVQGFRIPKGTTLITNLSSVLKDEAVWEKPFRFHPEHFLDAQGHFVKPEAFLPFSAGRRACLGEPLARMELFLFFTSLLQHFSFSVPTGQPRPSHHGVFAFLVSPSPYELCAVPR

Regarding `CN1C/C=C/CCOc2cccc(c2)-c2ccnc(n2)Nc2cccc(c2)C1` [ZOTIRACICLIB], the “growth inhibition (GI)” value in the data set with HCT-116 [1] was “Active”. In data set [2], the fraction unbound at 4 h, 1000 ng/ml is 0.006. In addition, the “growth inhibition (GI)” value in the data set on HCT-116 [3] is “Dose-dependent effect”. The IC50 against Cytochrome P450 2D6 is 950 nM; on Cytochrome P450 1A2, above 25000 nM; in data set [7] it was 56 nM. Besides, the inhibition entry in data set [4] was “Active”. This compound returned a Cmax in data set [5] of 1030 ng/mL. Besides, in data set [6], the half-life at 5 µM amounted to 12 min. In data set [8], the bioavailability came to 4%. Besides, the inhibition in vivo at 75 mg/kg with HCT-116 [9] amounted to 82%.
